Assay: Toxicity liver stage against HepG2, at 10uM
Format: cell-based
Design: test concentration 10 uM, cell line HepG2-A16-CD81EGFP
Settings: human, HepG2-A16-CD81EGFP cells; read-out: INHIBITION
Procedure, shortened: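 Uninfected HepG2-A16-CD81EGFP cells, 3 × 10^3 per well, 1536-well, plated on prespotted compound at 10 μM final, parasite-free screening media added to match infected plates; puromycin 10 μM positive, DMSO 0.5% negative; run in parallel with 48 h PbLuc assay at 37 °C, 5% CO2; viability by CellTiter-Glo luminescence, normalized to controls.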

SMILES | cytotoxicity at 10 µM [%]
COCCCN(Cc1ccccn1)S(=O)(=O)N(C)C | 12
O=C(CCc1ccc(-n2cnnn2)cc1)Nc1ccncc1 | -11.2
COC(=O)CSc1nnc2[nH]c(=O)c3c(n12)CCCC3 | -99.8
O=C(NC1CC(=O)N(C2CC2)C1)c1ccc(Cl)s1 (stereo not given) | 9.05
Fc1cnc(N2CCCn3c(nnc3Cn3cccn3)C2)nc1 | 4.53
CCOc1ccc(CCC(=O)N2CC[C@H]3C(=O)NCCO[C@H]3C2)cc1 | 12.1
CCOC1CC2(CCN(Cc3cnn(C)c3)CC2)c2ccc(C)cc21 (stereo not given) | 4.62
CN1C[C@@H]2CN(C(=O)C3CCOC3)C[C@@H]2C1=O (stereo not given in full) | -127
CCCS(=O)(=O)N1C[C@@H](c2nc(C)no2)C[C@H]2OCC[C@H]21 | -130
c1cncc(CN2CCc3c(CNc4nccs4)n[nH]c3C2)c1 | 1.04
Cc1cccc(C(=O)N2CCn3cnc(COCC4CC4)c3C2)c1 | 14
NC(=O)c1c(NC(=O)CCCC(=O)O)sc2c1CCc1ccccc1-2 | -1.25
Cc1noc2nc3c(c(C(=O)/N=c4\[nH]ncs4)c12)CCC3 | -0.493
O=C(C1CC1)N1CC[C@H](O)[C@@H]1Cc1ccccc1 | 1.93
Cc1cnn(CC(=O)N2CCC(c3ccn4nccc4n3)CC2)c1 | 3.24
Cc1nc(N)cc(C2(C)CCCNC2)n1 (stereo not given) | 1.36
CN1CCC(c2cnc(NCc3nccn3C)cn2)CC1 | -5.91
CN1CCOC(C)(C(=O)N2CCN(C3CCCC3)CC2)C1 (stereo not given) | -25.8
Cc1ccnn1CCC(=O)N1CCC(c2cnccn2)CC1 | -26.1
Cc1ccc([C@@]2(O)CC[C@@H]3CN(S(=O)(=O)c4cn(C)nc4C)C[C@@H]32)cc1 | -16.2
O=C(CCCn1cccn1)N1C[C@@H](O)[C@H](Oc2cccc(F)c2)C1 | 5.75
Cc1ccc(S(=O)(=O)N2CCC(c3n[nH]cc3C)C2)cc1 (stereo not given) | -14.3

SMILES | cytotoxicity at 10 µM [%]
CN(C)C(=O)C1CN(Cc2cccs2)CCN(S(C)(=O)=O)C1 (stereo not given) | -33.1
COc1ccc(CN(C)[C@@H]2CN(C(=O)c3cccn3C)C[C@H]2O)cc1 | -21.5
COc1cccc(N2CCN(C(=O)c3ccc(=O)n(C)c3)CC2)c1 | -7.81
COc1ccc(OC)c(S(=O)(=O)NC(=O)C(C)OC)c1 (stereo not given) | -1.2
COc1ccc(S(=O)(=O)NC(=O)C(C)OC)c(OC)c1 (stereo not given) | -6.67
O=C(NCCc1nncn1C1CC1)C1(c2ccccc2)CCC1 | 5.36
Cc1ccc(CN(C)C(=O)NCC(C)(C)NS(C)(=O)=O)s1 | -0.422
COC(C)c1cccc(NCc2ccsc2)c1 (stereo not given) | -4.53
O=C(c1ccc(-c2ccccc2)[nH]c1=O)N1CCN(C2CC2)CC1 | 9.8
CCc1cc(C)c(C(=O)N2CCCC(c3nnn[nH]3)C2)o1 (stereo not given) | 1.02
CN1CCC(N(Cc2ccccc2)C(=O)c2ccn3cncc3c2)CC1 | 5.68
CCC(C)NC(=O)CS(=O)(=O)Cc1cc(Cl)ccc1OC (stereo not given) | 10.8
COc1cc(NCCNC(=O)c2ccc3[nH]ccc3c2)cc(OC)c1 | 6.44
COc1cccc2c1N(CC(=O)Nc1ccc(Cl)cn1)CCC2 | 64.9
CN(C)c1cccc(C(=O)Nc2cnn(Cc3ccncc3)c2)c1 | -9.19
CCC(CNC(=O)c1ccc(C(N)=O)cc1)Oc1cccc(F)c1 (stereo not given) | -39.5
O=C(NCc1nc(C2CC2)no1)N1CCOC(c2ccccc2)C1 (stereo not given) | -45.2
CCCn1nnnc1CSc1nccn1C | -3.39
CN1CCN(C(C)(C)CNC(=O)C2CCCN2S(C)(=O)=O)CC1 (stereo not given) | 7.45
CC(CS(C)(=O)=O)N(C(=O)CCc1ccsc1)C1CC1 (stereo not given) | 1.97
OCC1CCCCN1Cc1nc(Cc2ccccc2)no1 (stereo not given) | 5.13
CC(C)c1ncc2c(n1)CN(Cc1ccc3c(c1)OCCO3)CC2 | -0.996

SMILES | cytotoxicity at 10 µM [%]
CC(=O)N1Cc2ccccc2CC1C(=O)Nc1ccc(C)cn1 (stereo not given) | -0.147
CN(Cc1ccccn1)C(=O)c1ccc2c(c1O)OC(C)(C)C2 | -11.8
CN(Cc1ccc([S+](C)[O-])cc1)c1ccc(Cl)cn1 (stereo not given) | 8.97
Cc1noc(C)c1C(C)C(=O)N1CCCN(C)c2ccc(Cl)cc21 (stereo not given) | 3.89
CCOc1cccnc1C(=O)N1CCC(c2ccccc2OC)C1 (stereo not given) | 7.71
CCc1ccc(C(=O)Nc2cc(N3CCNC3=O)ccc2Cl)o1 | 6.03
Cn1cc(NC(=O)c2cc[nH]n2)cc(Cl)c1=O | -18.3
CN1CCN(Cc2ccccc2CNC(=O)c2ccc(Br)cc2)CC1 | 4.44
CN(C)CC(=O)N1CCc2sc(C(=O)N3CCN(C)CC3)cc21 | -104
CCN(C(=O)c1ccc2nnc(C3CCN(S(C)(=O)=O)C3)n2c1)C(C)C (stereo not given) | -110
CC(C)c1cc(NC(CO)CO)n2nccc2n1 | 6.33
Cc1nn(C)c2nc(N3CCCCC3c3cccnc3)sc12 (stereo not given) | -6.9
CN1CCC(N(CCc2ccccc2)C(=O)c2ccoc2)CC1 | -5.42
CN(C)C(C(=O)N1CC(c2ccccn2)C1)c1cccc(F)c1 (stereo not given) | -0.95
Nc1nc(CNc2nccc(CCC(F)(F)F)n2)cs1 | -2.38
Cc1cc2nc(C(C)C)cc(N(C)CC3CCCN3C)n2n1 (stereo not given) | 8.49
CC(=O)N1CCC(Oc2ccc(Cl)cc2C(=O)N2CCCO2)CC1 | 15.3
COc1ccc(CNC(=O)Cc2csc(C(C)=O)c2)cc1 | 4.95
COc1ncccc1C(=O)N1CCC(c2nc3c(C)cccc3[nH]2)CC1 | 11.7
COc1ccc(F)c(CN2CCCC(O)(CNCc3ncc[nH]3)C2=O)c1 (stereo not given) | 5.87
CCC[C@H]1CN(Cc2ccc(N(C)C)nc2)C[C@@H]1NC(=O)CSC | 7.78
Cc1ccc(Cl)cc1-n1nnnc1C1(N2CCCC2)CCCC1 | 1.18

SMILES | cytotoxicity at 10 µM [%]
Cc1cccc(SC2CCN(C(=O)CCCS(N)(=O)=O)CC2)c1 | -6.01
CCNC(=O)C1CCN(c2cc(-c3ccccc3)nc3ccnn23)C1 (stereo not given) | -16.9
Cc1ncsc1C(=O)N1CCn2nc(CN3CCSCC3)cc2C1 | -51
c1ccc(CCN2CCN(c3ncnc4[nH]ccc34)CC2)cc1 | 5.09
Cc1nc(C(=O)N2CCN(c3ncccn3)[C@@H]3CS(=O)(=O)C[C@@H]32)cs1 | 6.12
OC1(CN2CCCC2)COCCN(c2noc(-c3ccccc3)n2)C1 (stereo not given) | 0.726
CCn1nccc1S(=O)(=O)N1CCC2(CCCN(C(C)C)C2=O)C1 (stereo not given) | -10.9
Cc1ccccc1N1CCN(C(=O)c2ncc(F)cc2F)C(C)C1 (stereo not given) | 11.4
COc1ccc(N2CCC(N3C[C@H](NC(C)=O)[C@@H](C(C)C)C3)CC2)cc1 | -9.92
COc1ccccc1-n1cc(C(=O)NCCn2nc(C)nc2C)cn1 | 9.27
CS(=O)(=O)c1ccc(CN2CCCCC2c2ccc(F)cc2)cc1 (stereo not given) | 6.04
Cc1cc(NC(C)Cn2cccn2)n2nccc2n1 (stereo not given) | 1.99
CCN1CCN(S(=O)(=O)c2cnc(NC(C)=O)s2)CC1 | 1.37
CCOc1ccc(-c2cc(CCN)ccc2OC)cc1 | 1.63
Cn1ccnc1C(NCc1ccccc1)c1ccc(F)cc1 (stereo not given) | 0.573
CC(C)(C)c1nnc(CN2CCCC2Cn2cncn2)o1 (stereo not given) | -4.04
Cc1cnc(CN2CCOC(Cn3nc(C)cc3C)C2)cn1 (stereo not given) | -2.81
CN(Cc1csc(-c2cnn(C)c2)n1)CC1CCN(CCO)CC1 | 7.77
c1ccc(Cn2cc(CNCC3CCCN3c3cccnn3)cn2)cc1 (stereo not given) | -4.03
CCN1CCOC(CNCc2ccccn2)C1 (stereo not given) | -9.09
CN(Cc1ccsc1)C(=O)c1cc2c([nH]c1=O)CCCC2=O | -6.88
Cc1nc(N2CCN(C(=O)c3ccc(O)cc3)CC2)c2cnn(C)c2n1 | -4.91

SMILES | cytotoxicity at 10 µM [%]
Cc1cc(C)cc(OCC(=O)NC2CCN(S(C)(=O)=O)CC2)c1 | -5.72
Cc1ccsc1CNC(=O)Cc1c(C)nc2c(c1C)c(=O)[nH]n2C | -0.168
CN(C)Cc1cnc(C2CCN(C(=O)c3ccccc3F)C2)[nH]1 (stereo not given) | 0.578
O=S(=O)(C1CC1)N1CC[C@@H]2[C@@H]1CCN2Cc1cccs1 | 5.77
CS(=O)(=O)N1C[C@H]2CCC[C@@]2(COc2ccccn2)C1 | 1.13
NCC1[C@H]2CN(CCc3ccccc3)C[C@@H]12 (stereo not given in full) | 5.22
CS(=O)(=O)NCc1cnc2n1CCN(Cc1ccoc1)CC2 | -4.1
CN(C)CCO[C@H]1CN(Cc2ccc3c(c2)OCO3)[C@@H]2COC[C@H]12 | -5.5
CN(Cc1ccccn1)C1CC2(CCN(Cc3cccnc3)CC2)C1 | 0.925
CO[C@H]1CN(Cc2ccc(C)o2)[C@@H]2CCCO[C@H]12 | -144
COCc1nnc2n1CCN(Cc1ccoc1)C2 | -2.56
COCC(=O)N1CCC2(CC1)COC(COCc1ccccn1)C2 (stereo not given) | -128
CC(C)Nc1nc2c(cc1C(=O)NCC1CC1)CCNCC2 | -5.42
CN(C)CCN1CCC2(CCCN(C(=O)C3CCC3)C2)CC1 | 4.38
Cn1cc(CN2C[C@@H]3COC[C@]3(COCC3CC3)C2)cn1 | -112
O=C(Cc1ccccn1)N1CCN2C[C@H](Oc3cccc(F)c3)C[C@H]2C1 | 3.94
OCCN1CCC2(CC1)CC(NCc1ccccn1)c1ccccc1O2 (stereo not given) | 0.98
Cn1ccnc1CN1CCC2(CC1)CN(Cc1ccccc1)C(=O)CO2 | -3.99
COc1cccc(-c2cc(C3=NC(=CN4CCN(C)CC4)NO3)[nH]n2)c1 | -7.54
OCC1N(Cc2ccco2)C2CCC1(O)CC2 (stereo not given) | 3.1
O=C1[C@@H]2CC[C@@H](CN(C3CCOCC3)C2)N1Cc1cscn1 | -7.15
Cn1c(=NC(=O)CSCC(=O)Nc2nccs2)sc2ccccc21 | -1.81
